Assay results reported in ChEMBL document CHEMBL4038284, “Synthesis of novel quinoline-based 4,5-dihydro-1H-pyrazoles as potential anticancer, antifungal, antibacterial and antiprotozoal agents” (Eur J Med Chem, 2017).
In brackets after ≈: the same amount, converted by molar mass.

Legend:
Assay type in all cases: functional
[1] = test system: SR; experiment: Growth inhibition of human SR cells incubated for 48 hrs by sulforhodamine B assay; conditions: for CC50: read-out: LC50 (the source's name)
How it was run: (§1)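 NCI 60-line screen. Cells in RPMI-1640 with 5% FBS and 2 mM L-glutamine, preincubated 24 h, then time-zero plates TCA-fixed. Compounds from DMSO stocks given at five final concentrations (100, 10, 1.0, 0.1, 0.01 µM) for 48 h at 37 °C, 5% CO2. Cells fixed with 10% TCA, SRB-stained, read at 515 nm. GI50 is the concentration giving 50% lower net protein increase versus control.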

[2] = test system: A498; experiment: Growth inhibition of human A498 cells incubated for 48 hrs by sulforhodamine B assay; conditions: A498, 48 h; for CC50: read-out: LC50 (the source's name); how it was run: as §1
[3] = test system: LOX IMVI; experiment: Growth inhibition of human LOXIMVI cells incubated for 48 hrs by sulforhodamine B assay; conditions: for CC50: read-out: LC50 (the source's name)
How it was run: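 Five-dose NCI SRB assay at 100, 10, 1.0, 0.1 and 0.01 μM for 48 h at 37 °C, 5% CO2. Medium was RPMI-1640 with 5% FBS and 2 mM glutamine. Time-zero plates were TCA-fixed at compound addition, A515 read after SRB staining. GI50 was solved from [(Ti−Tz)/(C−Tz)]×100 = 50. Values beyond the tested range are given as > or <.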

[4] = test system: ACHN; experiment: Growth inhibition of human ACHN cells incubated for 48 hrs by sulforhodamine B assay; conditions: for CC50: read-out: LC50 (the source's name); how it was run: as §1
[5] = test system: Staphylococcus aureus; experiment: Bactericidal activity against methicillin-resistant Staphylococcus aureus ATCC 43300 after 24 hrs by resazurin dye based microdilution assay; conditions: ATCC 43300, 24 h
How it was run: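 3 µL of each dilution with no visible growth was plated onto trypticase agar. Gentamicin as control. Duplicate, replicated at least three times.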

[6] = test system: Staphylococcus aureus; experiment: Bactericidal activity against methicillin-sensitive Staphylococcus aureus ATCC 25923 after 24 hrs by resazurin dye based microdilution assay; conditions: ATCC 25923, 24 h
[7] = test system: Staphylococcus aureus; experiment: Bactericidal activity against vancomycin-intermediate Staphylococcus aureus after 24 hrs by resazurin dye based microdilution assay
[8] = test system: Klebsiella pneumoniae; experiment: Bactericidal activity against carbapenemase positive Klebsiella pneumoniae BAA 1705 after 24 hrs by resazurin dye based microdilution assay; conditions: BAA 1705, 24 h
[9] = test system: Escherichia coli; experiment: Bactericidal activity against Escherichia coli ATCC 25922 after 24 hrs by resazurin dye based microdilution assay; conditions: ATCC 25922, 24 h

| SMILES | GI50 [1] | CC50 [1] | GI50 [2] | CC50 [2] | GI50 [3] | CC50 [3] | GI50 [4] | CC50 [4] | MBC [5] | MBC [6] | MBC [7] | MBC [8] | MBC [9] |
| --- | --- | --- | --- | --- | --- | --- | --- | --- | --- | --- | --- | --- | --- |
| COc1cc(C(=O)/C=C/c2cccc(Nc3ccnc4cc(Cl)ccc34)c2)cc(OC)c1OC | 320 nM | > 100000 nM | 1540 nM | > 100000 nM | 370 nM | 3950 nM | 1240 nM | 4990 nM | – | – | – | – | – |
| COc1ccc(C2=NN(C=O)C(c3cccc(Nc4ccnc5cc(Cl)ccc45)c3)C2)cc1 (centres undefined) | 580 nM | > 100000 nM | 1350 nM | > 100000 nM | 2520 nM | 39000 nM | 4590 nM | > 100000 nM | – | – | – | – | – |
| O=CN1N=C(c2ccc(Cl)cc2)CC1c1cccc(Nc2ccnc3cc(Cl)ccc23)c1 (centres undefined) | 400 nM | > 100000 nM | 980 nM | > 100000 nM | 1290 nM | 9050 nM | 2640 nM | > 100000 nM | – | – | – | – | – |
| O=Cc1cccc(Nc2ccnc3cc(Cl)ccc23)c1 | – | – | – | – | – | – | – | – | > 1000 µg/mL | 500 µg/mL (≈ 1770 µM) | 500 µg/mL (≈ 1770 µM) | > 1000 µg/mL | 500 µg/mL (≈ 1770 µM) |
| COc1cccc2c1C(=O)c1c(O)c3c(c(O)c1C2=O)C[C@@](O)(C(=O)CO)C[C@@H]3O[C@H]1C[C@H](N)[C@H](O)[C@H](C)O1 [DOXORUBICIN] | 30 nM | 100000 nM | 100 nM | 1900 nM | 70 nM | – | 80 nM | 100000 nM | – | – | – | – | – |
| COc1ccc(C(=O)/C=C/c2cccc(Nc3ccnc4cc(Cl)ccc34)c2)cc1 | 490 nM | > 100000 nM | 3000 nM | > 100000 nM | 1580 nM | > 100000 nM | 1730 nM | > 100000 nM | – | – | – | – | – |
